High-throughput results (PubChem BioAssay)
SKKanGAS inh = inhibitors of SKKanGAS S. pyogenes growth in kanamycin (SK-promoter or general growth effect). AID 1662. BacTiter-Glo, 6 h. actives 1.3% (n = 300,000). inhibition, % at 7.5 µM;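 active means mean replicate score, as percent of positive control median, at least 50; inconclusive means mean below 50 but one replicate at or above 50; inactive means mean and every replicate below 50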;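 further: strain carries kanamycin resistance gene driven by streptokinase promoter and grows in 40 µg/ml kanamycin; loss of luminescence reflects streptokinase promoter inhibition or plain growth inhibition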
CSC inhib = cancer stem cell inhibition; cancer stem cell-like cells viability, luminescence; inhibition, % at 7.5 µM; actives 1.1% (n = 300,000); AID 2717; in the data active means inhibition above about 75%; inconclusive means no clear call, values can overlap the other calls; tested in HMLE shEcad cells
T cruzi repl = blocks replication of Trypanosoma cruzi; T. cruzi beta-gal in NIH3T3, luminescence, 90 h; inhibition, % (test concentration not listed); actives 1.4% (n = 300,000); AID 1885;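 active means mean inhibition across valid replicates above about 55%, limit read from the data; inconclusive means mean below that limit but half or more replicates reach it; inactive means mean below it, under half of replicates reach it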;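 further: signal also drops with host cell toxicity which is not excluded here; higher percent means less beta-gal luminescence so fewer parasites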
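Test system: β-gal T. cruzi (Tulahuen C4) inside NIH/3T3 cells / Quantity: 5,000 cells/well / Measured by: luminescence from GalScreen with 0.05% NP40, read after 60 min / Medium: DMEM plus 2% FBS / Measure: parasite load inhibition, % / Reagent: Tulahuen C4 trypomastigotes, 5000/well / Schedule: co-culture of at least 90 h after 3 h attachment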
Beta apoptosis = blocks beta cell apoptosis | INS-1E cytokine-induced death, ATP luminescence, 48 h; percent of positive-control rescue, neutral wells zero | protection from apoptosis, % (no concentration beside the values) | actives 0.8% (n = 300,000);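 active means Every replicate reaches about 75%, or at least half do and their mean reaches it too, limit read from the data; inconclusive means At least half of replicates reach the limit but their mean does not; inactive means Under half of replicates reach the limit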;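 further: higher means more ATP so stronger rescue from cytokine killing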
Lmaj promast = inhibitors of Leishmania major promastigote growth | Leishmania major promastigotes, resazurin fluorescence viability | inhibition, % at 10 µM | actives 9% (n = 200,000) | AID 1063; in the data active means inhibition above about 50%;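 further: promastigotes grown with compound for 44 hours at 28 °C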
Mdm2 MdmX PPI = disrupts the human Mdm2-MdmX interaction | actives 3% (n = 330,000) | AID 485346 | inhibition, % at 8 µM | SaOS-2 split-luciferase Mdm2/MdmX complementation, luminescence;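 active means inhibition of at least 50% at 8 µM in the primary screen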
Target sequence (O15151 whole entry, looked up): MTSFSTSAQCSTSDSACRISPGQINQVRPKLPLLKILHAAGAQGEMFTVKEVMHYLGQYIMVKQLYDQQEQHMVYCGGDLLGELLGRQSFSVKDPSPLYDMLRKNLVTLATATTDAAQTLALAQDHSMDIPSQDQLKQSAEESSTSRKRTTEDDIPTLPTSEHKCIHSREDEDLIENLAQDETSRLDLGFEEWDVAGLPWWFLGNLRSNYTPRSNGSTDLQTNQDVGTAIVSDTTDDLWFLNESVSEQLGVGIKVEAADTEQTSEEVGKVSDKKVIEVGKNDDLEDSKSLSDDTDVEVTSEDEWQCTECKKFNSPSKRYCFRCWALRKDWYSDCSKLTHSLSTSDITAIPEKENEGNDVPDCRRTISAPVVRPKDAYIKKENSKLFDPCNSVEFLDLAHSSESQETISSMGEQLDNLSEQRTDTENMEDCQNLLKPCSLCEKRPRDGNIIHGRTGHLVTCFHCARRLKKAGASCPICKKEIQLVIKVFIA
Target sequence (Q00987 whole entry, looked up): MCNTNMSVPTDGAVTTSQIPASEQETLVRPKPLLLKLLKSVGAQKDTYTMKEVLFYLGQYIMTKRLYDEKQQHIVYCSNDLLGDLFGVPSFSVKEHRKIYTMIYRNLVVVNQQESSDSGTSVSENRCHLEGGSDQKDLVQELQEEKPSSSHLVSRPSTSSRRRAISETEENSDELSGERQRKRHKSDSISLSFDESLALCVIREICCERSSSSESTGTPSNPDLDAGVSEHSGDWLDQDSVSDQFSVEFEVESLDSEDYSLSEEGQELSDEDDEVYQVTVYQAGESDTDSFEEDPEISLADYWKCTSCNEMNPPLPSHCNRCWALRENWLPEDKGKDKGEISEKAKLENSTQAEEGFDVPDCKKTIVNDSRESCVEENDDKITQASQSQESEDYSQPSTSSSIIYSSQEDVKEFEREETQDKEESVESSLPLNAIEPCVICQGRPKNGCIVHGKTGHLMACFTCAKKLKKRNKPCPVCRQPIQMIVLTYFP
Mdm2-MdmX conf = human Mdm2/MdmX binding inhibition, confirmed. shares compounds with Mdm2 MdmX PPI. luminescent assay. inhibition, % at 8 µM. actives 55% (n = 10,000); in the data active means inhibition above about 40%
FLuc counter = full-length luciferase inhibition in Mdm2/MdmX counter-screen. shares compounds with Mdm2 MdmX PPI. SaOS-2 full-length luciferase counterscreen, luminescence. inhibition, % at 8 µM. actives 77% (n = 6,200). AID 504607;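 active means mean inhibition at 8 µM reaching about 37%, which flags the compound as non-specific, limit read from the data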;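 further: p53-null SaOS-2 cells with luciferase driven by a doxycycline-inducible promoter; compound on cells about two nights before reading with doxycycline added after day one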
Each line names hits and unclear results; the compound was inactive in the other large screens (follow-up assays come after a bar, where shown). An excerpt weighted towards active compounds, which were near 9.4% of everything screened.

CCn1c(O)c(N=NC(=O)C(O)c2ccccc2)c2ccccc21 (stereo not given)	none (no result: Lmaj promast)
OCCC1CN(Cc2cnc(N3CCOCC3)s2)CCN1C1CCCC1 (stereo not given)	none
CCOC(=O)CCS(=O)(=O)c1nc(-c2ccccc2)cc(C(F)(F)F)n1	CSC inhib 100.0, Mdm2 MdmX PPI 100.3 | Mdm2-MdmX conf 100.2 | FLuc counter 51.2
O=C(Nc1cccnc1)c1cccs1	Beta apoptosis 89, Mdm2 MdmX PPI 77 | Mdm2-MdmX conf 70 | FLuc counter 40
O=C(COc1ccc(Br)cc1)NCCN1CCCC1	none (no result: Lmaj promast)
O=C1CCCC2=C1C(c1ccc(Cl)cc1)N1C(=O)CCSC1=N2 (stereo not given)	none
O=C(C[C@@H]1C/C=C\CCC(=O)O[C@H](c2ccccc2)CNC1=O)N[C@H](CO)Cc1ccccc1	none (no result: SKKanGAS inh, CSC inhib, T cruzi repl, Lmaj promast)
CC(=O)C1=C(C)NC(=O)NC1c1ccc(Cl)cc1 (stereo not given)	none
CCN(CC)c1ccc(N2C(=O)/C(=C/c3cccs3)SC2=S)cc1	Mdm2 MdmX PPI 52.2 | Mdm2-MdmX conf inactive
COc1cc(/C=C(\C#N)c2nc3ccccc3[nH]2)cc(Br)c1OCc1ccc(F)cc1	Mdm2 MdmX PPI 75.0 | Mdm2-MdmX conf inactive | FLuc counter 39.2
CC(=O)Nc1ccc(S(=O)(=O)N(C)CC(=O)OC(C)C(=O)N(C)Cc2ccccc2)cc1 (stereo not given)	none (no result: Lmaj promast)
COC(=O)CC1(c2ccc(OC)cc2)C(=O)c2ccccc2C1=O	none (no result: Lmaj promast)
Cc1ccc(Cn2c(=N)n(CC(=O)c3ccc([N+](=O)[O-])cc3)c3ccccc32)cc1	Lmaj promast 73.6, Mdm2 MdmX PPI 98.3 | Mdm2-MdmX conf inactive
CCc1nnc(NC(=O)CSc2nc(-c3ccccc3)cc(-c3ccc(OC)cc3)c2C#N)s1	Mdm2 MdmX PPI 87.5 | Mdm2-MdmX conf inactive
COc1cc(CC(=O)OCC(=O)c2ccc3c(c2)OCCO3)cc(OC)c1OC	Mdm2 MdmX PPI 66 | Mdm2-MdmX conf 54 | FLuc counter 101
O=C(CN1C(=O)c2cccnc2Oc2ccc(Cl)cc21)N1CCOCC1	none (no result: Lmaj promast)
N#Cc1cc(-c2ccccc2)nc(NN)n1	none (no result: Lmaj promast)
CCn1cc(C(=O)O)c(=O)c2cc(F)c(N3CCN(C(=O)Nc4ccccc4)CC3)cc21	none (no result: Beta apoptosis)
C=C(C)CN1CCN(c2c(CCC#N)c(C)c(C#N)c3nc4ccccc4n23)CC1	Mdm2 MdmX PPI 74.2 | Mdm2-MdmX conf inactive
Cc1cc(C)c2nc(/N=C(\N)NC(=O)Nc3ccccc3)nc(C)c2c1	Lmaj promast 100.3, Mdm2 MdmX PPI 53.6 | Mdm2-MdmX conf 48.4 | FLuc counter 69.7
CCC(=O)NC(c1cc(Cl)c2cccnc2c1O)C1CC1 (stereo not given)	Beta apoptosis 103, Mdm2 MdmX PPI 53 (no result: SKKanGAS inh, T cruzi repl, Lmaj promast) | Mdm2-MdmX conf 47 | FLuc counter inactive
CN1CCN(C(=O)c2cnn3c(C(F)(F)F)cc(-c4cccs4)nc23)CC1	none
Clc1ccc(-c2c[n+](Cc3ccc(Br)cc3)c3n2CCCCC3)cc1	none (no result: Lmaj promast)
CCOc1cc(CNCCc2ccc(S(N)(=O)=O)cc2)cc(Cl)c1OCc1ccccc1	T cruzi repl 58.3, Lmaj promast 100.5, Mdm2 MdmX PPI 67.2 | Mdm2-MdmX conf inactive | FLuc counter 52.7
CCc1ccc(NC(=O)CCCNC(=O)Cn2cnc3sc(C)c(C)c3c2=O)cc1	none (no result: Lmaj promast)
COc1cccc(NC(=O)C(=O)N2CCOCC2)c1	none
CCOC(=O)c1c(C)n(-c2ccc(C)cc2)c2ccc(OCC(O)CNCCCO)cc12 (stereo not given)	Lmaj promast 79.6, Mdm2 MdmX PPI 89.2 (no result: T cruzi repl) | Mdm2-MdmX conf inactive
Cc1ccc(NC(=O)COc2ccc(/C=C3/SC(=Nc4ccccc4)N(Cc4cccnc4)C3=O)cc2)cc1	Mdm2 MdmX PPI 51 | Mdm2-MdmX conf inactive
Cc1ccc([N+](=O)[O-])cc1NC(=S)NC(=O)c1cccs1	Mdm2 MdmX PPI 62 | Mdm2-MdmX conf inactive
Cc1csc2nc(COC(=O)c3ccc(Cl)c([N+](=O)[O-])c3)cc(=O)n12	Mdm2 MdmX PPI 89 (no result: SKKanGAS inh, T cruzi repl, Lmaj promast) | Mdm2-MdmX conf inactive
CCCCCc1cc(=O)oc2c(C(CCN3CCCC3)c3ccc(N(C)C)cc3)c(OC)cc(OC)c12 (stereo not given)	Mdm2 MdmX PPI 97 (no result: Lmaj promast) | Mdm2-MdmX conf inactive | FLuc counter 53
O=C(N/N=C(\CC(=O)c1cccs1)C(F)(F)F)c1ccncc1	Mdm2 MdmX PPI 65.8 (no result: Lmaj promast) | Mdm2-MdmX conf inactive
COc1ccc(C(=O)NC(=S)NNC(=O)[C@H]2C[C@@H]2c2ccccc2)cc1OC	SKKanGAS inh 102, Mdm2 MdmX PPI 62 (no result: Lmaj promast) | Mdm2-MdmX conf inactive
CCOC(=O)c1sc2nc(C)nc(NCc3ccc(Cl)cc3)c2c1C	none (no result: Lmaj promast)
Cc1ccccc1-c1nc(CN2CCC(C(=O)NCCCN3CC(C)CC(C)C3)CC2)c(C)o1 (stereo not given)	Lmaj promast 76.2, Mdm2 MdmX PPI 78.2 | Mdm2-MdmX conf 95.2 | FLuc counter inactive
CCc1nnc(NC(=O)CSc2nc(-c3ccccc3)c(-c3ccccc3)o2)s1	Mdm2 MdmX PPI 55.3 (no result: Beta apoptosis) | Mdm2-MdmX conf 42.0 | FLuc counter 92.2
CC(C)C(=O)Nc1ccc(C(=O)N/N=C/c2cc(Br)cc(Br)c2O)cc1	SKKanGAS inh 68, CSC inhib 84, Beta apoptosis 79, Lmaj promast 89, Mdm2 MdmX PPI 66 | Mdm2-MdmX conf inactive
COc1ccc(/C=C/C(=O)NCCCc2ccccc2)cc1	none
Cc1ccc(C(=O)NC2c3ccccc3-c3ccccc32)cc1	CSC inhib 82.5, Mdm2 MdmX PPI 59.1 | Mdm2-MdmX conf 58.1 | FLuc counter 53.5
O=C(Nc1ccc([N+](=O)[O-])cn1)c1cc(-c2cccc(Br)c2)nc2ccccc12	none (no result: CSC inhib)
CCOc1ccc(NS(=O)(=O)c2ccc(-c3cnc(C4CC4)o3)cc2)cc1	Mdm2 MdmX PPI 57 (no result: Lmaj promast) | Mdm2-MdmX conf 57 | FLuc counter 52
CCOc1c(Br)cc(/C=N\NC(=O)c2ccccc2)cc1OC	none
O=C(N/N=C/c1c(O)ccc2ccccc12)c1ccc(Br)o1	SKKanGAS inh 106, CSC inhib 156, Beta apoptosis 102, Mdm2 MdmX PPI 87 (no result: Lmaj promast) | Mdm2-MdmX conf 81 | FLuc counter 54
Cc1cc(C)cc(C(=O)Nc2ccc(NC(=O)Cc3ccccc3)cc2)c1	Mdm2 MdmX PPI 52 | Mdm2-MdmX conf inactive
